Series [1] relates to Liver microsome. As to the kind of experiment: Retention time of the compound in mixed human liver microsomes treated with 20(S)-protopanaxadiol at 50 uM after 60 mins by liquid chromatography-electrospray ionization ion trap mass spectrometry. It is filed as ADME. Conditions: 1 h. The essentials:
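Pooled HLM protein 1.0 mg/ml with substrate 50 µM in 100 mM potassium phosphate pH 7.4, 0.1% (v/v) final MeOH. Preincubated 3 min at 37°C, started with 2.0 mM NADPH, incubated 60 min. Stopped with equal volume ice-cold acetonitrile. Controls lacked NADPH or substrate, in duplicate. Analysed on C8 reversed-phase column, formic acid methanol/ammonium acetate gradient, ESI ion trap MSⁿ.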
Background: Microsomes from liver hold many membrane-bound enzymes, among them those of drug oxidation.

The test system of series [2] is Hepatocyte. As to the kind of experiment: Drug level in human hepatocytes treated with 20(S)-protopanaxadiol at 50 uM after 180 mins by liquid chromatography-electrospray ionization ion trap mass spectrometry. It is filed as ADME, cell-based. As to conditions: 3 h. The essentials: (§1)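 Human hepatocytes (2 million cells/ml) in Williams' E medium with substrate 50 µM, 0.5% (v/v) final MeOH, 37°C for 3 h. Negative controls were substrate at 0 h and no substrate at 3 h. Quenched with equal volume acetonitrile, in duplicate. Methanol was added, then centrifugation, dry-down and reconstitution. Analysed by C8 reversed-phase LC with formic acid/methanol–ammonium acetate gradient, ESI ion trap MSⁿ, m/z 100–800.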

Series [3] is described as follows: Drug excretion in Sprague-Dawley rat feces treated with 20(S)-protopanaxadiol at 100 mg/kg/day, po qd for 11 days administered via gavage by liquid chromatography-electrospray ionization ion trap mass spectrometry. It is filed as ADME, organism-based. Also on record: route oral. Conditions: in vivo, 264 h. The essentials:
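PPD given by gavage at 10 mg/ml in 0.5% carboxymethyl cellulose sodium, 0.5% polysorbate-80 and 99% saline; 20 rats, one per metabolic cage. Feces collected over 0–288 h (48 h after last dose), blanks taken before dosing, frozen at -20°C.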

Series [4] relates to Liver microsome. Description: Drug metabolism in mixed human liver microsomes assessed as metabolite 7-2 ((2S,3S,4S,5R,6S)-6-(2-((2R,5S)-5-((3S,5R,8R,9R,10R,12R,14R,17S)-3,12-dihydroxy-4,4,8,10,14-pentamethylhexadecahydro-1H-cyclopenta[a]phenanthren-17-yl)-5-methyltetrahydrofuran-2-yl)propan-2-yloxy)-3,4,5-trihydroxytetrahydro-2H-pyran-2-carboxylic acid) formation at 50 uM after 120 mins by liquid chromatography-electrospray ionization ion trap mass spectrometry in presence of UDPGA. It is filed as ADME. The essentials:
(§2)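 Pooled human liver microsomes, 1.0 mg/ml protein, in 50 mM Tris-HCl pH 7.4 with 10 mM MgCl₂, 2 mM UDPGA and 25 µg/mL alamethicin. Preincubated 3 min at 37°C, started with substrate 50 µM (final MeOH 0.1%), run 120 min, stopped with ice-cold acetonitrile. Time-0 controls; duplicates. Analysed by LC/ESI ion-trap MSn.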

A short description of series [5]: Retention time of the compound treated with 20(S)-protopanaxadiol at 100 uM measured after 60 mins by liquid chromatography-electrospray ionization ion trap mass spectrometry in presence of 10 uM 3-chloroperoxybenzoic acid. The format is physicochemical. As to conditions: 1 h. The essentials: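 PPD 100 µM oxidised chemically with m-CPBA 10 µM in CH₂Cl₂, stirred at room temperature for 15 and 60 min. Mixture poured into Na₂CO₃-saturated ice water and extracted three times with ether before LC/MS analysis.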

In series [6] the test system is Hepatocyte. Description: Retention time of the compound in human hepatocytes treated with 20(S)-protopanaxadiol at 50 uM after 180 mins by liquid chromatography-electrospray ionization ion trap mass spectrometry. It is filed as ADME, cell-based. As to conditions: 3 h. In outline: as §1
In series [7] the test system is Liver microsome. As to the kind of experiment: Drug level in mixed human liver microsomes treated with (20S,24S)-epoxydammarane-3,12,25-triol at 50 uM after 120 mins by liquid chromatography-electrospray ionization ion trap mass spectrometry in presence of UDPGA. The format is ADME. Conditions: 2 h. The essentials: (§3)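 Pooled HLM protein 1.0 mg/ml in 50 mM Tris-HCl pH 7.4 with 10 mM MgCl₂, 2 mM UDPGA and 25 µg/mL alamethicin. Preincubated 3 min at 37°C, then started with substrate (50 µM). Run 120 min, stopped with equal volume ice-cold acetonitrile. 0 min incubations served as controls, in duplicate. Processed and analysed by LC/ESI ion trap MSⁿ.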

The subject of series [8] is Liver microsome. As to the kind of experiment: Drug level in mixed human liver microsomes treated with (20S,24R)-epoxydammarane-3,12,25-triol at 50 uM after 120 mins by liquid chromatography-electrospray ionization ion trap mass spectrometry in presence of UDPGA. It is filed as ADME. Conditions: 2 h. In outline: as §3
The test system of series [9] is Liver microsome. Description: Drug metabolism in mixed human liver microsomes assessed as metabolite 7-1 ((2S,3S,4S,5R,6S)-6-(2-((2S,5S)-5-((3S,5R,8R,9R,10R,12R,14R,17S)-3,12-dihydroxy-4,4,8,10,14-pentamethylhexadecahydro-1H-cyclopenta[a]phenanthren-17-yl)-5-methyltetrahydrofuran-2-yl)propan-2-yloxy)-3,4,5-trihydroxytetrahydro-2H-pyran-2-carboxylic acid) formation at 50 uM after 120 mins by liquid chromatography-electrospray ionization ion trap mass spectrometry in presence of UDPGA. The format is ADME. The essentials: as §2

In the series on Liver microsome [1], `CC(C)(O)[C@H]1CC[C@@](C)([C@H]2CC[C@]3(C)[C@@H]2[C@H](O)C[C@@H]2[C@@]4(C)CCC(=O)C(C)(C)[C@@H]4CC[C@]23C)O1` showed a Retention_time of 19.7 min. Besides, the Drug metabolism result in the series on Hepatocyte [2] is “metabolite_detected”. Moreover, the Drug excretion result in [3] is given as “metabolite_detected”.
Turning to `CC(C)(O)[C@H]1CC[C@@](C)([C@H]2CC[C@]3(C)[C@@H]2[C@H](O)C[C@@H]2[C@@]4(C)CC[C@H](O)C(C)(C)[C@@H]4CC[C@]23C)O1`, the Retention_time (in the series on Liver microsome [1]; in series [5]) was 19.8 min in each case. In addition, the Drug metabolism entry in the series on Hepatocyte [2] and in the series on Liver microsome [4] was “metabolite_detected” throughout. In [3], the Drug excretion entry is recorded as “metabolite_detected”.
In turn, `CC(C)(O)[C@@H]1CC[C@@](C)([C@H]2CC[C@]3(C)[C@@H]2[C@H](O)C[C@@H]2[C@@]4(C)CCC(=O)C(C)(C)[C@@H]4CC[C@]23C)O1` yielded a Retention_time in the series on Liver microsome [1] of 19.1 min. In addition, the Drug metabolism result with Hepatocyte [2] is reported as “metabolite_detected”. Besides, the Drug excretion result in series [3] was “metabolite_detected”.
In the case of `CC(C)(O)[C@@H](O)CC[C@](C)(O)[C@H]1CC[C@]2(C)[C@@H]1[C@H](O)C[C@@H]1[C@@]3(C)CC[C@H](O)C(C)(C)[C@@H]3CC[C@]12C`, the Retention_time in the series on Hepatocyte [6] amounted to 13.2 min.
In the case of `CC1(C)O[C@H]1CC[C@](C)(O)[C@H]1CC[C@]2(C)[C@@H]1[C@H](O)C[C@@H]1[C@@]3(C)CC[C@H](O)C(C)(C)[C@@H]3CC[C@]12C`, the Retention_time (in the series with Liver microsome [1]; in [5]) was 18.7 min throughout. The Drug metabolism entry with Hepatocyte [2] is listed as “metabolite_detected”. For the same compound, in series [3], the Drug excretion result is recorded as “metabolite_detected”.
In the series with Hepatocyte [6], `CC(C)(O)[C@H](O)CC[C@](C)(O)[C@H]1CC[C@]2(C)[C@@H]1[C@H](O)C[C@@H]1[C@@]3(C)CC[C@H](O)C(C)(C)[C@@H]3CC[C@]12C` yielded a Retention_time of 15.8 min.
`CC(C)(O[C@@H]1O[C@H](C(=O)O)[C@@H](O)[C@H](O)[C@H]1O)[C@@H]1CC[C@@](C)([C@H]2CC[C@]3(C)[C@@H]2[C@H](O)C[C@@H]2[C@@]4(C)CC[C@H](O)C(C)(C)[C@@H]4CC[C@]23C)O1`: in the series with Liver microsome [7], the Drug metabolism entry is on record as “metabolite_detected”. This compound also displayed a Retention_time in the series with Hepatocyte [6] of 16 min.
Turning to `CC(C)(O[C@@H]1O[C@H](C(=O)O)[C@@H](O)[C@H](O)[C@H]1O)[C@H]1CC[C@@](C)([C@H]2CC[C@]3(C)[C@@H]2[C@H](O)C[C@@H]2[C@@]4(C)CC[C@H](O)C(C)(C)[C@@H]4CC[C@]23C)O1`, the Drug metabolism entry with Liver microsome [8] is “metabolite_detected”. Further, the Retention_time in the series with Hepatocyte [6] was found to be 16.9 min.
On to `CC(C)(O)[C@@H]1CC[C@@](C)([C@H]2CC[C@]3(C)[C@@H]2[C@H](O)C[C@@H]2[C@@]4(C)CC[C@H](O)C(C)(C)[C@@H]4CC[C@]23C)O1`, for which the Drug metabolism result in the series on Liver microsome [9] and with Hepatocyte [2] was “metabolite_detected” in each case. Also, the Retention_time (in the series with Liver microsome [1]; in series [5]) was 19.2 min in each case. Also, in series [3], the Drug excretion entry was “metabolite_detected”.

The values above are taken from ChEMBL document CHEMBL3525992, “Identification of 20(S)-protopanaxadiol metabolites in human liver microsomes and human hepatocytes” (Drug Metab Dispos, 2011).
